Source: article PMC7103123 (Toxicology and Applied Pharmacology, 2017)

Experiments:
[1] = Cytotoxicity assay in TGEV infected ST cells; type: cell-based, swine; settings: swine
Outline: (§1)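 Cytotoxicity is measured in TGEV-infected ST cells in parallel with the immunofluorescence replication assay, with compound pretreatment for 1 h. CC50 is read at 6 h.p.i. Means ± S.D. come from 3–5 independent experiments, each in duplicate.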

TGEV [2] = assay: Cytopathic effect assay in TGEV infected ST cells; type: cell-based, porcine transmissible gastroenteritis virus; settings: 1 μM, TGEV 3.5 MOI, 18 h.p.i.
Outline: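 ST cells are pretreated with test compound for 1 h, then TGEV-infected at MOI 3.5, with mock-infected controls. At 18 h.p.i., cytopathic effect (rounding, enlargement, syncytia, detachment) is scored and viability is measured by MTS. Survival is compared with vehicle-treated infected cells by Student t-test. Three independent experiments.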

Na^+/K^+-ATPase = Na^+/K^+-ATPase protein level in ST cells; type: cell-based, swine; settings: Fig. 4D-a
TGEV [3] = assay: Effect of Na^+/K^+-ATPase activators on TGEV activity in ST cells; type: cell-based, porcine transmissible gastroenteritis virus; settings: Fig. 4D-b
TGEV [4] = assay: Anti-TGEV IC50 of cardenolides alone or combined with aldosterone or Db cAMP; type: cell-based, porcine transmissible gastroenteritis virus; settings: Fig. 4D-c
ST cells = assay: Cytotoxicity assay in TGEV infected ST cells; type: cell-based, swine; settings: read-out: ST CC50; cytotoxicity in TGEV infected ST cells at 6 h.p.i.
Outline: as §1

[5] = tested on: caspase-3 activation in TGEV infected ST cells; assay: Western blot for TGEV induced caspase-3 activation in ST cells; type: cell-based, swine; settings: 1 μM, 18 h.p.i.
Outline: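 TGEV-infected swine testicular (ST) cells were treated with test compound at the indicated concentrations and harvested at 18 h post-infection. Lysates were analysed by western blot with antibodies against caspase-3 to detect its activation, plus TGEV N protein and β-actin as the loading control. A reference anti-TGEV compound served as the positive control.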

TGEV N protein = assay: Western analysis for TGEV N protein expression in infected ST cells; type: cell-based, porcine transmissible gastroenteritis virus
Outline: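 Western blot for TGEV N protein in infected ST cells. In the titer-linked set, compound is added 1 h before TGEV (0.01 MOI), with 22 h incubation at 37 °C. Adherent cells are harvested for blotting while supernatants go to titration. Three or more independent experiments.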

Compound | CC50 at 6 h post infection [1] [µM] | CC50 (ST cells) [µM] | other results
COc1cc2c3c(c4cc(OC)c(OC)cc4c2cc1OC)CN1CCC[C@@H]1C3 [Tylophorine] | > 10 | – | protection against cytopathic effect (TGEV [2]): displayed protection
CCCC(=O)Nc1ncnc2c1ncn2[C@@H]1O[C@@H]2COP(=O)([O-])O[C@H]2[C@H]1OC(=O)CCC.[Na+] [Db cAMP, N6,2′-O-Dibutyryladenosine 3′,5′-cyclic monophosphate sodium salt] | – | – | Na^+/K^+-ATPase protein level in ST cells (Na^+/K^+-ATPase): moderately augmented; infectivity of TGEV (TGEV [3]): increased the infectivity; effect on anti-TGEV activity of cardenolides (TGEV [4]): able to antagonize
Reevesioside I /epi-Reevesioside I | – | > 50 | –
Reevesioside D | – | > 50 | –
Reevesioside F | – | > 10 | protection against caspase-3 activation [5]: strong protection
CO[C@H]1C[C@H](O[C@H]2CC[C@@]3(C)[C@H](CC[C@@H]4[C@@H]3CC[C@]3(C)[C@@H](C5=CC(=O)OC5)[C@@H](OC(C)=O)C[C@]43O)C2)O[C@@H](C)[C@@H]1O [Oleandrin, oleandrin] | > 10 | – | N protein expression in TGEV infected ST cells (TGEV N protein; TGEV 0.01 MOI, 22 h.p.i. (Fig. 3B)): dose dependant manner; N protein expression by western analyses in TGEV infected ST cells (TGEV N protein; various doses (Fig. 1D)): dose dependent manner of decreases; protection against caspase-3 activation [5]: strong protection
C[C@@H]1O[C@@H](O[C@H]2C[C@@H](O)[C@]3(CO)[C@H]4[C@H](O)C[C@]5(C)[C@@H](C6=CC(=O)OC6)CC[C@]5(O)[C@@H]4CC[C@]3(O)C2)[C@H](O)[C@H](O)[C@H]1O [Ouabain, ouabain] | > 10 | – | protection against caspase-3 activation [5]: strong protection
Reevesioside B | – | > 50 | –
C[C@]12CCC(=O)C=C1CC[C@@H]1[C@@H]2[C@@H](O)C[C@]2(C=O)[C@@H](C(=O)CO)CC[C@@H]12 [Aldosterone, aldosterone] | – | – | Na^+/K^+-ATPase protein level in ST cells (Na^+/K^+-ATPase): moderately augmented; infectivity of TGEV (TGEV [3]): increased the infectivity; effect on anti-TGEV activity of cardenolides (TGEV [4]): able to antagonize
C[C@]12CC[C@H](O)C[C@H]1CC[C@@H]1[C@@H]2CC[C@]2(C)[C@@H](C3=CC(=O)OC3)CC[C@]12O [Digitoxigenin, digitoxigenin] | > 10 | – | –
C[C@H]1O[C@@H](O[C@H]2[C@@H](O)C[C@H](O[C@H]3[C@@H](O)C[C@H](O[C@H]4CC[C@@]5(C)[C@H](CC[C@@H]6[C@@H]5C[C@@H](O)[C@]5(C)[C@@H](C7=CC(=O)OC7)CC[C@]65O)C4)O[C@@H]3C)O[C@@H]2C)C[C@H](O)[C@@H]1O [Digoxin, digoxin] | > 10 | – | –
Reevesioside C | – | > 50 | –
Reevesioside H /epi-Reevesioside H | – | > 50 | –
Reevesioside E | – | > 50 | –
C[C@H]1O[C@@H](O[C@H]2[C@@H](O)C[C@H](O[C@H]3[C@@H](O)C[C@H](O[C@H]4CC[C@@]5(C)[C@H](CC[C@@H]6[C@@H]5CC[C@]5(C)[C@@H](C7=CC(=O)OC7)CC[C@]65O)C4)O[C@@H]3C)O[C@@H]2C)C[C@H](O)[C@@H]1O [Digitoxin, digitoxin] | > 10 | – | protection against caspase-3 activation [5]: strong protection
